Assay results from publication PMC12409571 (ACS Omega, 2025).

What was measured:
[1] = target: T1, human TRPA1 (Homo sapiens, UniProt O75762); test: Whole-cell patch clamp of TRPA1 currents in HEK293T cells; type: cell-based
[2] = target: T1, human TRPA1; test: Cell-attached single-channel recordings of TRPA1 in HEK293T cells; type: cell-based; conditions: −60 mV; 100 μM AITC alone, or with 5 μM PHL-B
[3] = tested on: TRPA1 channels; conditions: read-out: EC50 (activation of TRPA1 channels); cited from earlier work
[4] = target: rat TRPM8 (Rattus norvegicus, UniProt Q8R455); test: Compound selectivity fluorescence-based Ca2+ assay, menthol-stimulated TRPM8; type: cell-based; conditions: 30 μM menthol; PHL-B different concentrations; sesamin 20 μM
Chain of rat TRPM8 (Q8R455 whole entry): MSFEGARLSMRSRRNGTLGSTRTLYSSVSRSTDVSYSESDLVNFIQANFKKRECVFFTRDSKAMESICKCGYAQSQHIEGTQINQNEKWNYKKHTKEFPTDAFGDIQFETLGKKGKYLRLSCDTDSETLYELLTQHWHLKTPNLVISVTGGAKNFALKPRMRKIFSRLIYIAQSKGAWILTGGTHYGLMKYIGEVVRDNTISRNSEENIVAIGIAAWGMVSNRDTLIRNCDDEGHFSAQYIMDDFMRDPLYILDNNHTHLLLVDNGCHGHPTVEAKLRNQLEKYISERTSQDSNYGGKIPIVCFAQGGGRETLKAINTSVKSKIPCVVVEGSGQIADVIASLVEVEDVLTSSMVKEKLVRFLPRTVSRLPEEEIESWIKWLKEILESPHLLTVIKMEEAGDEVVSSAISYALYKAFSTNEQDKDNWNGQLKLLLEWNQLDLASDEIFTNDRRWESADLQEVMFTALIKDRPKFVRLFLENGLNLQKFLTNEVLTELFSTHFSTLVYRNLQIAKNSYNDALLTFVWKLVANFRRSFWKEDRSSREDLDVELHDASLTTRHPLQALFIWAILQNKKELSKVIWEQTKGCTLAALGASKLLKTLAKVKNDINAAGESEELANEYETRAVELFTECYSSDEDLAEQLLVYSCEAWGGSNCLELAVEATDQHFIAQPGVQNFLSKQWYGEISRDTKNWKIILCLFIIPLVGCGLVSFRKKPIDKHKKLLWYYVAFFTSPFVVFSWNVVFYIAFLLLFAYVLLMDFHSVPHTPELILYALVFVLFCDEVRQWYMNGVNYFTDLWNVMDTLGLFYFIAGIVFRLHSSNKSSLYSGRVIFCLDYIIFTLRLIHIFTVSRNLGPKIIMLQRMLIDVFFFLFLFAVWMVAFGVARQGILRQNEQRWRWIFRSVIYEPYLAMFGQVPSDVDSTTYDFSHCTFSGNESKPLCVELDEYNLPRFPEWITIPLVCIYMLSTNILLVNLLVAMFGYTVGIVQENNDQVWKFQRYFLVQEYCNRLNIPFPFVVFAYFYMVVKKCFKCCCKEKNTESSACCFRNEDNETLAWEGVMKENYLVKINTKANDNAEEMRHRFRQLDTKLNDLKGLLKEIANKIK
Outline: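 HEK293T cells were cotransfected with rat TRPM8 and GCaMP6s and assayed after 48 h with GCaMP6s fluorescence. Channels were activated with 30 μM menthol; 20 μM sesamin served as the reference inhibitor. Read-out F/F0; N = 3–5 independent experiments.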

[5] = target: human TRPV1 (Homo sapiens, UniProt Q8NER1); test: Compound selectivity fluorescence-based Ca2+ assay, capsaicin-stimulated TRPV1; type: cell-based; conditions: 10 μM capsaicin; PHL-B 0.1-10 μM; capsazepine 1 μM
Chain of human TRPV1 (Q8NER1 whole entry): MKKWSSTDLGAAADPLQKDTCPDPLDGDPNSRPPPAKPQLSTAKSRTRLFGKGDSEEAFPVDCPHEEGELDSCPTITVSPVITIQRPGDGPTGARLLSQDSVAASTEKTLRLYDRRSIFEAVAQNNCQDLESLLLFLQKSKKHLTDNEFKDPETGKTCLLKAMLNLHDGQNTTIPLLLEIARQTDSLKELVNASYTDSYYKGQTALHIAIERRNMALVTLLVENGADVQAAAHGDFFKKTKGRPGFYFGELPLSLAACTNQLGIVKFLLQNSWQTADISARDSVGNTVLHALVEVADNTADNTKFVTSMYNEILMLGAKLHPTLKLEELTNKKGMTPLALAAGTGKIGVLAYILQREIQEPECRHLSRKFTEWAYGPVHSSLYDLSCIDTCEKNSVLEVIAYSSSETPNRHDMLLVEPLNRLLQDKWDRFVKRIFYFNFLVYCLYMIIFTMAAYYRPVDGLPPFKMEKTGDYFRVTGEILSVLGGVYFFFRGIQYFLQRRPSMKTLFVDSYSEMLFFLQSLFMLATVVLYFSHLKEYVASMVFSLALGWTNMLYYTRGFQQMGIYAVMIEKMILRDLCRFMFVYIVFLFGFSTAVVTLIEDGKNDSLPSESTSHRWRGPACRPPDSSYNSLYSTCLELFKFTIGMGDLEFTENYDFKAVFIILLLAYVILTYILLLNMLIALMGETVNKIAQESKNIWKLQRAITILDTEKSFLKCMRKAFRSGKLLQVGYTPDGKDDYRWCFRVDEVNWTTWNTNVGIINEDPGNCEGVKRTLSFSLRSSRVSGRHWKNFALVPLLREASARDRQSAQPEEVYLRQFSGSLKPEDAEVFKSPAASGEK

[6] = 100 μM AITC alone, or 100 μM AITC + 5 μM PHL-B, voltage ramp

T1 sequence (O75762 whole entry): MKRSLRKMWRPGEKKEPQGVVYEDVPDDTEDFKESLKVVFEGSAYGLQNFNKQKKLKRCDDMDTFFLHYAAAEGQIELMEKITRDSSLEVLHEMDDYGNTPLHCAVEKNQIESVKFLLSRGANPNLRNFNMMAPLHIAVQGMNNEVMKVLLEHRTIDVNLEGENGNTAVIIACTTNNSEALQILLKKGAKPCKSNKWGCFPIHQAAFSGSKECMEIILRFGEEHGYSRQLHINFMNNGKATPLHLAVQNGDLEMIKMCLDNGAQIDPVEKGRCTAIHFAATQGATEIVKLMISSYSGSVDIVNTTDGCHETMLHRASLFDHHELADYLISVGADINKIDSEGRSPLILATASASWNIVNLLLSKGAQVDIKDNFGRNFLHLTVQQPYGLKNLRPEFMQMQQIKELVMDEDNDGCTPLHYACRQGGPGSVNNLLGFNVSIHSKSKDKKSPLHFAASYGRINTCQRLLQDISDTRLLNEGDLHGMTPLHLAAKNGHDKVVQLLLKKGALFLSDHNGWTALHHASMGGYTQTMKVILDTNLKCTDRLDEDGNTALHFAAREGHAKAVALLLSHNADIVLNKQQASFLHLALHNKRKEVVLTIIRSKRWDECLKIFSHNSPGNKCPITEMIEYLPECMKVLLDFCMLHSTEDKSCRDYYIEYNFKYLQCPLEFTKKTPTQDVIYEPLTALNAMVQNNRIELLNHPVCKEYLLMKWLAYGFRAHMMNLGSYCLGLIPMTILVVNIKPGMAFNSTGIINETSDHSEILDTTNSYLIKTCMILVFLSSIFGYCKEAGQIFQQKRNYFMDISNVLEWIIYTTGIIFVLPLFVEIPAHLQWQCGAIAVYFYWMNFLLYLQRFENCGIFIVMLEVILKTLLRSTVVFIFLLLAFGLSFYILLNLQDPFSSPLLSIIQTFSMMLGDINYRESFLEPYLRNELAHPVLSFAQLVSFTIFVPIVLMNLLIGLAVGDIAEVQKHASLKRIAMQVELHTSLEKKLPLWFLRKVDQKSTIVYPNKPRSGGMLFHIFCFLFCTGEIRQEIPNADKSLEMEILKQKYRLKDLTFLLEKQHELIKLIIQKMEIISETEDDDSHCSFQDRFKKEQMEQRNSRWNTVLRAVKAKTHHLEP

For `C=CCN=C=S` [AITC, allyl isothiocyanate], which “current density at +50 mV” value [1, 6] is on record?
The value was 30.5 ± 2.9 pA/pF.

And the “current density at −100 mV” value [1, 6]?
Its value is −91.73 ± 11.47 pA/pF.

And the “τoff (time course of recovery)” value ([1]; −60 mV, 100 μM AITC, or 100 μM AITC + 5 μM PHL-B)?
Its value is 28.6 ± 3.4 ms.

And the “fold increase of channel open probability (PO) over basal” value [2]?
The value was “approximately 150 fold”.

For `CC(C)c1cc2c(c(O)c1O)[C@@]13CCCC(C)(C)[C@@H]1C[C@@H]2OC3=O` [carnosol], which EC50 [3] is on record?
Its EC50 is ~12 µM.

For `c1cc2c(cc1[C@H]1OC[C@H]3[C@@H]1CO[C@@H]3c1ccc3c(c1)OCO3)OCO2` [sesamin], which “effect on menthol-induced Ca2+ influx (TRPM8)” value [4] is on record?
The value was “practically inhibited all”.

With `Oc1cc2c(cc1O)CN(C(=S)NCCc1ccc(Cl)cc1)CCC2` [Capsazepine, capsazepine] as the compound, how does the “effect on capsaicin-induced normalized fluorescence (TRPV1)” value [5] read?
Its value is “fully abolished”.
